Source: ChEMBL document CHEMBL3779799, “Antifibrotic and anticancer action of 5-ene amino/iminothiazolidinones” (Eur J Med Chem, 2016)
Each block holds one molecule with its values, some of them ahead of it. Activity calls are given as the source filed them. No cut-off for these calls is given here.

How the values were obtained:
[1] = system: HFL1; assay: Antifibrotic activity in HFL1 cells assessed as inhibition of cell viability after 48 hrs by sulforhodamine B assay; format: functional, cell-based; conditions: Homo sapiens, HFL1, 48 h
Summary of the method: (§1)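 HFL-1 human fetal lung fibroblasts (DMEM, 10% FCS, passages 14–18) seeded at 8000 cells/well, attached overnight, then exposed to a range of concentrations for 48 h in triplicate. Cells were fixed with TCA and stained with 0.4% SRB, bound dye was solubilized in Tris, and OD was read at 570 nm relative to control.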

[2] = system: HFL1; assay: Antifibrotic activity in HFL1 cells assessed as inhibition of cell viability at >1 uM after 48 hrs by sulforhodamine B assay relative to control; format: functional; conditions: Homo sapiens, HFL1, 48 h; summary of the method: as §1
[3] = Antioxidant activity assessed as inhibition of superoxide anion generation measured for 3 mins by nitro blue tetrazolium assay; format: physicochemical; conditions: for Emax: 0.05 h
Summary of the method: (§2)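 Cell-free superoxide generated by xanthine (1 mM) and xanthine oxidase (0.11 U/mL), with NBT (50 µM) as detector. Compounds in DMSO were tested up to 10 µM, with DMSO held at 0.1%. NBT reduction rate (dA560/dt) was read spectrophotometrically over 3 min from the linear part.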

[4] = system: MCF7; assay: Cytotoxicity against human MCF7 cells assessed as cell growth at 10^-4 M after 48 hrs by sulforhodamine B assay relative to control; format: functional; conditions: MCF7, 48 h, read-out: Activity
Summary of the method: (§3)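 Cells were inoculated and preincubated 24–48 h, then exposed to a single dose of 10^-4 M for 48 h. SRB protein staining was the endpoint, and growth percent was calculated versus untreated controls.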

[5] = Cytotoxicity against human SF268 cells assessed as cell growth at 10^-4 M after 48 hrs by sulforhodamine B assay relative to control; format: functional; conditions: SF-268, 48 h, read-out: Activity; summary of the method: as §3
[6] = system: NCI-H460; assay: Cytotoxicity against human NCI-H460 cells assessed as cell growth at 10^-4 M after 48 hrs by sulforhodamine B assay relative to control; format: functional; conditions: NCI-H460, 48 h, read-out: Activity; summary of the method: as §3
[7] = Antioxidant activity assessed as inhibition of superoxide anion generation upto 10 uM measured for 3 mins by nitro blue tetrazolium assay; format: physicochemical; conditions: 0.05 h; summary of the method: as §2
[8] = system: HFL1; assay: Antifibrotic activity in HFL1 cells assessed as reduction in cell proliferation at 0.1 to 1 uM after 150 hrs by xCelligence analysis; format: functional, cell-based; conditions: Homo sapiens
Summary of the method: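 HFL-1 cells were seeded at 20,000/well and monitored by real-time impedance (xCelligence). Compound or DMSO vehicle was added at ~30 h, once attachment was maximal, and cells were followed for another 150 h. P150 was taken as the signal difference between 30 h and 180 h; Pdot was the maximum slope of the curve.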

[9] = system: MDA-MB-231; assay: Growth inhibition of human MDA-MB-231 cells after 48 hrs by sulforhodamine B assay; format: functional; conditions: MDA-MB-231, 48 h
Summary of the method: (§4)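 NCI ~60-cell-line panel with five 10-fold dilutions (10^-4 to 10^-8 M) and 48 h continuous exposure, using an SRB endpoint. Percentage growth was derived from time-zero, control and treated absorbances. […] Values are expressed as > or < when outside the tested range.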

[10] = Growth inhibition of human NCI60 cells after 48 hrs by sulforhodamine B assay; format: functional; conditions: NCI60, 48 h; for CC50: read-out: pLC50 (the source's name) (converted); for TGI: read-out: pTGI (converted)
Summary of the method: (§5)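 NCI ~60-cell-line panel with five 10-fold dilutions (10^-4 to 10^-8 M) and 48 h continuous exposure, using an SRB endpoint. Percentage growth was derived from time-zero, control and treated absorbances. Values are expressed as > or < when outside the tested range.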

[11] = system: U-251; assay: Growth inhibition of human U251 cells after 48 hrs by sulforhodamine B assay; format: functional; conditions: U-251, 48 h; summary of the method: as §4
[12] = Growth inhibition of human HCT116 cells after 48 hrs by sulforhodamine B assay; format: functional; conditions: HCT-116, 48 h; for CC50: read-out: LC50 (the source's name); summary of the method: as §5
[13] = Growth inhibition of human HOP92 cells after 48 hrs by sulforhodamine B assay; format: functional; conditions: HOP-92, 48 h; summary of the method: as §4
[14] = Growth inhibition of human HOP62 cells after 48 hrs by sulforhodamine B assay; format: functional; conditions: HOP-62, 48 h; summary of the method: as §4
[15] = Growth inhibition of human OVCAR3 cells after 48 hrs by sulforhodamine B assay; format: functional; conditions: OVCAR-3, 48 h; summary of the method: as §4
[16] = system: KM12; assay: Growth inhibition of human KM12 cells after 48 hrs by sulforhodamine B assay; format: functional; conditions: KM12, 48 h; summary of the method: as §4
[17] = system: MCF7; assay: Growth inhibition of human MCF7 cells after 48 hrs by sulforhodamine B assay; format: functional; conditions: MCF7, 48 h; summary of the method: as §4
[18] = Growth inhibition of human SW620 cells after 48 hrs by sulforhodamine B assay; format: functional; conditions: SW-620, 48 h; summary of the method: as §4
[19] = Growth inhibition of human RPMI8226 cells after 48 hrs by sulforhodamine B assay; format: functional; conditions: RPMI-8226, 48 h; summary of the method: as §4
[20] = system: MDA-MB-435; assay: Growth inhibition of human MDA-MB-435 cells after 48 hrs by sulforhodamine B assay; format: functional; conditions: MDA-MB-435, 48 h; summary of the method: as §4
[21] = system: SR; assay: Growth inhibition of human SR cells after 48 hrs by sulforhodamine B assay; format: functional
Summary of the method: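 NCI 60-cell-line panel, five-dose screen: cells inoculated and preincubated 24-48 h, then exposed continuously for 48 h to five 10-fold dilutions from 10^-4 to 10^-8 M. Protein measured by SRB staining at time zero, in untreated control and in treated wells.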

[22] = system: HFL1; assay: Antifibrotic activity in HFL1 cells assessed as reduction in cell proliferation after 150 hrs by xCelligence analysis; conditions: Homo sapiens
[23] = read-out: LC50 (the source's name)

IC50 [3]: 1.96 µM
Emax [3]: 35.8%
Structure (SMILES): CC1S/C(=N/N=C/c2cccnc2)NC1=O (racemic)
IC50 [1]: 0.83 µM
Emax [2]: 84.6%

Structure (SMILES): O=C(CC1SC(Nc2ccc(O)cc2)=NC1=O)c1ccc(F)cc1 (racemic)
IC50 [1]: 0.19 µM
Emax [2]: 54.2%
growth at 100 µM [4]: 66%
growth at 100 µM [5]: 53%
growth at 100 µM [6]: 62%

inhibition (INH) [7]: Not Active
Structure (SMILES): O=C(CC1SC(=Nc2cccc(O)c2)NC1=O)Nc1ccc(Br)cc1 (racemic)
IC50 [1]: 0.16 µM
Emax [2]: 77.6%

IC50 [3]: 1.32 µM
Emax [3]: 86.5%
Structure (SMILES): C=CCN1C(=O)/C(=C2/C(=O)Nc3ccccc32)S/C1=N\c1nccs1
IC50 [1]: 0.09 µM
Emax [2]: 65.9%
growth at 100 µM [4]: 76%
Activity [8]: Active
growth at 100 µM [5]: 82%
growth at 100 µM [6]: 49%

Structure (SMILES): O=C1CS/C(=N/N=C/c2cccnc2)N1
IC50 [1]: 0.81 µM
Emax [2]: 92.1%

Structure (SMILES): NS(=O)(=O)c1ccc(NC2=NC(=O)C(CC(=O)Nc3ccc(Br)cc3)S2)cc1 (racemic)
GI50 [9]: 18.5 µM
TGI [9]: 38.2 µM
CC50 [9, 23]: 78.6 µM
GI50 [10]: 58.9 µM
CC50 [10]: 97.7 µM
TGI [10]: 89.1 µM
GI50 [11]: 20.7 µM
LC50 (concentration killing 50% of cells) [11]: 94.3 µM
TGI [11]: 44.2 µM
GI50 [12]: 21.8 µM
TGI [12]: 43.5 µM
CC50 [12]: 86.7 µM
GI50 [13]: 24.3 µM
TGI [13]: 58.3 µM
CC50 [13, 23]: > 100 µM
growth at 100 µM [4]: 24%
growth at 100 µM [5]: 45%
growth at 100 µM [6]: 88%
GI50 [14]: 15.6 µM
TGI [14]: 31.7 µM
CC50 [14, 23]: 64.3 µM

Structure (SMILES): Cc1ccc2c(c1)/C(=C1/SC(N(C)c3ccc(O)cc3)=NC1=O)C(=O)N2
IC50 [1]: 0.07 µM
Emax [2]: 31.3%
growth at 100 µM [4]: 89%
growth at 100 µM [5]: 74%
growth at 100 µM [6]: 95%

Structure (SMILES): O=C1N=C(Nc2ccc(O)cc2)S/C1=C\c1ccccc1
GI50 [10]: 12.9 µM
CC50 [10]: 100 µM
TGI [10]: 89.1 µM
GI50 [15]: 0.71 µM
TGI [15]: > 100 µM
CC50 [15, 23]: > 100 µM
GI50 [16]: 0.87 µM
TGI [16]: > 100 µM
CC50 [16, 23]: > 100 µM
IC50 [1]: 0.09 µM
Emax [2]: 23.8%
GI50 [11]: 0.68 µM
LC50 (concentration killing 50% of cells) [11]: > 100 µM
TGI [11]: > 100 µM
GI50 [17]: 0.25 µM
TGI [17]: > 100 µM
CC50 [17, 23]: > 100 µM
GI50 [18]: 0.47 µM
TGI [18]: > 100 µM
CC50 [18, 23]: > 100 µM
GI50 [19]: 0.6 µM
TGI [19]: > 100 µM
CC50 [19, 23]: > 100 µM
GI50 [12]: 0.32 µM
TGI [12]: > 100 µM
CC50 [12]: > 100 µM
GI50 [20]: 0.21 µM
TGI [20]: 0.92 µM
CC50 [20, 23]: > 100 µM
GI50 [21]: 0.09 µM
CC50 [21, 23]: > 100 µM

Structure (SMILES): O=C1N=C(Nc2ccc(O)cc2)S/C1=C\c1ccc(Cl)cc1
IC50 [1]: 0.02 µM
Emax [2]: 46.1%
Activity [22]: Dose-dependent effect

inhibition (INH) [7]: Not Active
Structure (SMILES): COc1ccccc1NC(=O)CSc1nnc(/N=C2\NC(=O)CS2)s1
IC50 [1]: 0.4 µM
Emax [2]: 75%
Activity [8]: Active

Structure (SMILES): CC(/C=N/N=C1\SC(CC(=O)Nc2cccc(C(F)(F)F)c2)C(=O)N1Cc1ccco1)=C\c1ccccc1 (mixture of isomers)
IC50 [1]: 0.03 µM
Emax [2]: 44.3%
Activity [22]: Dose-dependent effect

IC50 [3]: 6.8 µM
Emax [3]: 38.7%
Structure (SMILES): CCOc1cc(/C=C2\SC(Nc3nc4ccc(C)cc4s3)=NC2=O)ccc1O
IC50 [1]: 0.01 µM
Emax [2]: 48.1%
